Legend:
[1] = Antiplatelet activity in rabbit platelet rich plasma assessed as inhibition rate of ADP-induced platelet aggregation at 200 uM after 5 mins by aggregometry; type: functional; conditions: Oryctolagus cuniculus
In short: (§1)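 Rabbit platelet-rich plasma obtained by centrifuging blood at 1000 rpm for 5 min. Platelet-poor plasma (3000 rpm, 15 min) served as the reference. Platelets were adjusted to 3×10¹¹/L. PRP was mixed with compound at final levels 400, 200, 100 or 50 and incubated at 37 °C for 5 min before aggregation was read. IC50 was derived by linear regression.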

ECV-304 [2] = assay: Protection against H2O2-induced toxicity in human ECV304 cells assessed as proliferation rate pretreated for 24 hrs before H2O2 challenge measured after 12 hrs by MTT assay; type: functional, cell-based
In short: (§2)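 ECV-304 cells were seeded at 6×10³/well and grown to confluence. Cells were pretreated 24 h with compound in DMSO (final ≤0.05%), then given H2O2 (150) for 12 h at 37 °C, 5% CO2. MTT (5 mg/mL) was added for 4 h, formazan dissolved in DMSO, and A570 read. Proliferation rate = [OD(compd)−OD(H2O2)]/[OD(control)−OD(H2O2)]×100%. EC50 was calculated from proliferation rates by formula.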

ECV-304 [3] = assay: Protection against H2O2-induced toxicity in human ECV304 cells assessed as proliferation rate at 100 uM pretreated for 24 hrs before H2O2 challenge measured after 12 hrs by MTT assay; type: functional; conditions: read-out: Activity; in short: as §2
ECV-304 [4] = assay: Protection against H2O2-induced toxicity in human ECV304 cells assessed as proliferation rate at 12.5 uM pretreated for 24 hrs before H2O2 challenge measured after 12 hrs by MTT assay; type: functional; conditions: read-out: Activity; in short: as §2
[5] = Antiplatelet activity in rabbit platelet rich plasma assessed as inhibition of ADP-induced platelet aggregation after 5 mins by aggregometry; type: functional; conditions: Oryctolagus cuniculus; in short: as §1
[6] = Antiplatelet activity in rabbit platelet rich plasma assessed as inhibition rate of ADP-induced platelet aggregation at 400 uM after 5 mins by aggregometry; type: functional; conditions: Oryctolagus cuniculus; in short: as §1
ECV-304 [7] = assay: Protection against H2O2-induced toxicity in human ECV304 cells assessed as proliferation rate at 25 uM pretreated for 24 hrs before H2O2 challenge measured after 12 hrs by MTT assay; type: functional; conditions: read-out: Activity; in short: as §2
[8] = Antiplatelet activity in rabbit platelet rich plasma assessed as inhibition rate of ADP-induced platelet aggregation at 50 uM after 5 mins by aggregometry; type: functional; conditions: Oryctolagus cuniculus; in short: as §1
[9] = Antiplatelet activity in rabbit platelet rich plasma assessed as inhibition rate of ADP-induced platelet aggregation at 100 uM after 5 mins by aggregometry; type: functional; conditions: Oryctolagus cuniculus; in short: as §1
ECV-304 [10] = assay: Protection against H2O2-induced toxicity in human ECV304 cells assessed as proliferation rate at 50 uM pretreated for 24 hrs before H2O2 challenge measured after 12 hrs by MTT assay; type: functional; conditions: read-out: Activity; in short: as §2

Row | SMILES | inhibition at 200 µM [1] | EC50 (ECV-304 [2]) | growth at 100 µM (ECV-304 [3]) | growth at 12.5 µM (ECV-304 [4]) | IC50 [5] | inhibition at 400 µM [6] | growth at 25 µM (ECV-304 [7]) | inhibition at 50 µM [8] | inhibition at 100 µM [9] | growth at 50 µM (ECV-304 [10])
1 | COc1cc(/C=C/C(=O)O)cc(OC)c1OCc1nc(C)c(C)nc1C | 47.3% | 3530 µM | -132% | -74.6% | 182 µM | 64.3% | -33.8% | 33% | 41% | -95.9%
2 | CCOC(=O)/C=C/c1ccc(OCc2nc(C)c(C)nc2C)c(O)c1 | 25.7% | 139 µM | 37.3% | -18.7% | 1380 µM | 41.8% | -8.45% | 13.9% | 23% | 10.3%
3 | CCOC(=O)/C=C/c1ccc(OCc2nc(C)c(C)nc2C)c(OC)c1 | 40.2% | 109 µM | 70.2% | 29.5% | 449 µM | 49.5% | 43.5% | 26.2% | 36.9% | 50.9%
4 | CCOC(=O)/C=C/c1cc(OC)c(OCc2nc(C)c(C)nc2C)c(OC)c1 | 38.5% | 2310 µM | -180% | -31.1% | 631 µM | 48.1% | -81.9% | 31% | 35% | -94.2%
5 | CCOC(=O)/C=C/c1cccc(OCc2nc(C)c(C)nc2C)c1 | 34.8% | 4330 µM |  | -1.52% | 628 µM | 43% | -180% | 14.5% | 29.4% | 278%
6 | CCOC(=O)/C=C/c1ccccc1OCc1nc(C)c(C)nc1C | 33.4% | 1540 µM |  | -1.24% | 502 µM | 48.1% | -109% | 16.4% | 30.1% | 327%
7 | CCOC(=O)/C=C/c1cccc(OC)c1OCc1nc(C)c(C)nc1C | 12.5% | 3040 µM |  | -92.5% | > 2000 µM | 28.1% | 58.7% | 6.97% | 10.5% | 16.6%
8 | CCOC(=O)/C=C/c1cc(Cl)ccc1OCc1nc(C)c(C)nc1C | 14.5% | 16900 µM |  | -0.46% | > 2000 µM | 18.7% | -94.4% | 7.66% | 11.3% | -186%
9 | CCOC(=O)/C=C/c1cc(Br)cc(Br)c1OCc1nc(C)c(C)nc1C | 15.8% | 1590 µM |  | -25.7% | > 2000 µM | 16.1% | -6.88% | 9.8% | 13.5% | 73.9%
10 | CCOC(=O)/C=C/c1cc(Br)c(OCc2nc(C)c(C)nc2C)c(Br)c1 | 16.3% | 1970 µM |  | -130% | > 2000 µM | 20.7% | 57% | 6.77% | 10.7% | 66.1%
11 | Cc1nc(C)c(COc2ccc(/C=C/C(=O)O)cc2O)nc1C | 60% | 46 µM | 170% | 15.3% | 176 µM | 87% | 131% | 3.46% | 11.8% | 157%
12 | COc1cc(/C=C/C(=O)O)ccc1OCc1nc(C)c(C)nc1C | 51.9% | 295 µM | -19.6% | -12.5% | 157 µM | 73.2% | -22.4% | 17.5% | 47% | -17.8%
13 | Cc1nc(C)c(COc2ccccc2/C=C/C(=O)O)nc1C | 70.2% | 499 µM | -34.6% | 183% | 54 µM | 76.8% | 370% | 46.1% | 62.3% | 237%
14 | COc1cccc(/C=C/C(=O)O)c1OCc1nc(C)c(C)nc1C | 28.4% | 3590 µM |  | -164% | 522 µM | 47.6% | -0.71% | 8.97% | 26.1% | 50.3%
15 | Cc1nc(C)c(COc2ccc(Cl)cc2/C=C/C(=O)O)nc1C | 45.6% | 9300 µM |  | -98.3% | 1050 µM | 67% | -44% | 24.7% | 38.4% | -153%
16 | Cc1nc(C)c(COc2c(Br)cc(Br)cc2/C=C/C(=O)O)nc1C | 33.1% | 155 µM | -24.8% | -22.3% | 1310 µM | 37.4% | 4.21% | 18.1% | 20% | 48.5%
17 | Cc1nc(C)c(COc2c(Br)cc(/C=C/C(=O)O)cc2Br)nc1C | 38.6% | 3280 µM | -85.8% | -83.8% | 1290 µM | 55.4% | -104% | 5.3% | 62.8% | -113%
18 | Cc1nc(C)c(C)nc1C [LIGUSTRAZINE] |  | 600 µM | 42.8% | 10.4% |  |  | 12.7% |  |  | 22.1%
19 | O=C(O)/C=C/c1ccc(Cn2ccnc2)cc1 [OZAGREL] | 45.4% |  |  |  | 360 µM | 55.3% |  | 23.3% | 27.3% | 

Reference: ChEMBL document CHEMBL1909548, “Ligustrazine derivatives. Part 5: design, synthesis and biological evaluation of novel ligustrazinyloxy-cinnamic acid derivatives as potent cardiovascular agents” (Eur J Med Chem, 2011)
